Usually MIC stands for the lowest concentration found to suppress growth.

Holding throughout (type): functional
Assay [1] deals with Pseudomonas aeruginosa. The experiment in a line: Antimicrobial activity against ampGh1 deficient Pseudomonas aeruginosa PAK after 16 to 20 hrs by broth microdilution method in presence of 120 uM carbonyl cyanide m-chlorophenyl-hydrazone. Summed up:
(§1)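 CLSI broth microdilution in Mueller-Hinton broth with serial antibiotic dilutions. CCCP was added from a 10 mM DMSO stock to 120 μM final, then the bacterial culture was added as inoculum (about 10^4 cells from OD600 0.5 starter cultures). MIC was the lowest concentration preventing growth after 16 to 20 h at 37°C, run in triplicate.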
A general note: Broth dilution looks for growth in wells or tubes with falling amounts of substance.

Assay [2] deals with Pseudomonas aeruginosa. Nature of the assay: Antimicrobial activity against Pseudomonas aeruginosa isolate 1 obtained from cystic fibrosis patients after 16 to 20 hrs by broth microdilution method in presence of 120 uM carbonyl cyanide m-chlorophenyl-hydrazone. The method, boiled down: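 CLSI broth microdilution in Mueller-Hinton broth with CCCP added from a 10 mM DMSO stock to 120 μM final, alongside 2-fold serial antibiotic dilutions. Inoculum from starter cultures grown to OD600 0.5. MIC is the lowest concentration preventing growth after 16-20 h at 37°C. Triplicate.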

Assay [3] concerns Escherichia coli. The experiment in a line: Antimicrobial activity against kanamycin resistant Escherichia coli SNO301-1 harboring pEC1C carrying ampC, ampR from Enterobacter cloacae after 16 to 20 hrs by broth microdilution method. The method, boiled down:
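CLSI broth microdilution: serial 2-fold β-lactam dilutions in Mueller-Hinton broth, inoculum about 10^4 cells from starter cultures at OD600 0.5; MIC read as lowest concentration preventing growth after 16 to 20 h at 37°C; triplicate determinations.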

Assay [4] relates to Pseudomonas aeruginosa. The experiment in a line: Antimicrobial activity against Pseudomonas aeruginosa isolate 6 obtained from cystic fibrosis patients after 16 to 20 hrs by broth microdilution method. The method, boiled down: (§2)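 CLSI broth microdilution in Mueller-Hinton broth, serial 2-fold antibiotic dilutions. Inoculum about 10^4 cells per well, taken from starter cultures grown to OD600 0.5. MIC was the lowest antibiotic concentration preventing growth after 16 to 20 h at 37°C. Each MIC was determined in triplicate.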

The subject of assay [5] is Pseudomonas aeruginosa. The experiment in a line: Antimicrobial activity against ampG deficient Pseudomonas aeruginosa PAO1 after 16 to 20 hrs by broth microdilution method. Summed up: as §2
Assay [6] concerns Pseudomonas aeruginosa. The experiment in a line: Antimicrobial activity against Pseudomonas aeruginosa isolate 17 obtained from cystic fibrosis patients after 16 to 20 hrs by broth microdilution method. The method, boiled down: as §2
Assay [7] has as its system Pseudomonas aeruginosa. The experiment in a line: Antimicrobial activity against ampG deficient Pseudomonas aeruginosa PAK harboring pUCP24 conferring resistance to gentamycin after 16 to 20 hrs by broth microdilution method. Summed up: as §2
Assay [8] deals with Pseudomonas aeruginosa. Nature of the assay: Antimicrobial activity against ampG deficient Pseudomonas aeruginosa PAO1 harboring pZY0901 conferring resistance to gentamycin after 16 to 20 hrs by broth microdilution method in presence of 120 uM carbonyl cyanide m-chlorophenyl-hydrazone. Summed up: as §1
The subject of assay [9] is Pseudomonas aeruginosa. Nature of the assay: Antimicrobial activity against Pseudomonas aeruginosa isolate 15 obtained from cystic fibrosis patients after 16 to 20 hrs by broth microdilution method. The method, boiled down: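 CLSI broth microdilution: 2-fold serial antibiotic dilutions in Mueller-Hinton broth, inoculated with about 10^4 cells per 100 μl from starter cultures grown to OD600 0.5. MIC is the lowest concentration preventing growth after 16-20 h at 37°C. Triplicate.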

≈ marks a conversion by molar mass, not a printed value.

For the compound `CC1(C)S[C@@H]2[C@H](NC(=O)[C@H](N)c3ccccc3)C(=O)N2[C@H]1C(=O)O` [AMPICILLIN], the MIC in assay [1] was 256 µg/mL; in assay [2], 512 µg/mL; in assay [3], 1020 µg/mL (≈ 2930 µM); in [4], over 1020 µg/mL; in assay [5], 32 µg/mL (≈ 91.6 µM); in assay [6], 512 µg/mL (≈ 1470 µM). Further, the MIC in assay [7] was 32 µg/mL (≈ 91.6 µM); in assay [8], 512 µg/mL; in assay [9], over 1020 µg/mL.

The values above are taken from ChEMBL document CHEMBL1687785, “ampG gene of Pseudomonas aeruginosa and its role in β-lactamase expression” (2010).
